Experimental data as given in ChEMBL document CHEMBL1127442, “Triazolinone biphenylsulfonamide derivatives as orally active angiotensin II antagonists with potent AT1 receptor affinity and enhanced AT2 affinity” (J Med Chem, 1994).
pIC50: −log10 of the molar value. “And” between values parts separate entries of the source, which are not always exact repeats. Equal values may be shown once. The source made the active and inactive calls. The calls are words filed in the database; no cut-off is given here.

Columns and labels:
Rattus norvegicus [1] = assay: (§1) Time from onset of action until significant (i.e., >=30%) inhibition of pressor response is no longer observed, at 0.3 (mg/kg) peroral dose; format: functional
How it was run: (§2)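 Conscious catheterized male Sprague-Dawley rats received compound iv or po as the water-soluble potassium salt, or in PEG 400 orally. AII (0.1 μg/kg iv) boluses were repeated at intervals while the compound was active.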

Rattus norvegicus [2] = assay: Time from onset of action until significant (i.e., >=30%) inhibition of pressor response is no longer observed, at 0.1 (mg/kg) intravenous dose; format: functional; how it was run: as §2
Rattus norvegicus [3] = assay: Inhibition of AII pressor response by the compound in conscious, normotensive rats, at 0.3 (mg/kg) intravenous dose; format: functional
How it was run: (§3)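 Male Sprague-Dawley rats (300-400 g) were conscious and catheterized for iv dosing and arterial pressure. Compound was given iv or po as the potassium salt in water, with PEG 400 for some oral doses. […] Peak inhibition is the mean of ≥2 rats.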

Rattus norvegicus [4] = assay: Time from onset of action until significant (i.e., >=30%) inhibition of pressor response is no longer observed, at 0.1 (mg/kg) peroral dose; format: functional; how it was run: as §2
[5] = molecular target: T1, Type-2 angiotensin II receptor (Rattus norvegicus, UniProt P35351); assay: In vitro inhibitory activity against angiotensin II rat midbrain AT2 receptor using radioligand [125I]-Sar Ile-AII
T1 sequence (P35351 whole entry): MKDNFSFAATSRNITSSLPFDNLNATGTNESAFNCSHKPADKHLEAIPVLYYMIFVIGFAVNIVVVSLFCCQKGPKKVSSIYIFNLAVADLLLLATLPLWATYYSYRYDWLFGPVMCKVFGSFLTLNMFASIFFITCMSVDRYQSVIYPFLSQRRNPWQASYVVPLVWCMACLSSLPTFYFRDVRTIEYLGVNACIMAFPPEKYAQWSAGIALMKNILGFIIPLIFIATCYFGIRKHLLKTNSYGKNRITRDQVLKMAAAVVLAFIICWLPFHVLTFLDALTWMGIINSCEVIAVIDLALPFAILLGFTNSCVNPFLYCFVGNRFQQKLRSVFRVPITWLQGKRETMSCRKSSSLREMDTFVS
How it was run: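 Dithiothreitol ([…]) was added to the assay mixture to abolish residual AT1 binding. Tubes were run in duplicate, and IC50 came from nonlinear regression of displacement curves.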

Rattus norvegicus [6] = assay: Inhibition of AII pressor response by the compound in conscious, normotensive rats, at 0.3 (mg/kg) peroral dose; format: functional; how it was run: as §3
Rattus norvegicus [7] = assay: Time from onset of action until significant (i.e., >=30%) inhibition of pressor response is no longer observed, at 1 (mg/kg) peroral dose; format: functional; how it was run: as §2
[8] = molecular target: T2, Type-1 angiotensin II receptor (Oryctolagus cuniculus, UniProt P34976); assay: In vitro inhibitory activity against angiotensin II rabbit aorta AT1 receptor using radioligand [125I]-Sar Ile-AII; format: tissue-based
T2 sequence (P34976 whole entry): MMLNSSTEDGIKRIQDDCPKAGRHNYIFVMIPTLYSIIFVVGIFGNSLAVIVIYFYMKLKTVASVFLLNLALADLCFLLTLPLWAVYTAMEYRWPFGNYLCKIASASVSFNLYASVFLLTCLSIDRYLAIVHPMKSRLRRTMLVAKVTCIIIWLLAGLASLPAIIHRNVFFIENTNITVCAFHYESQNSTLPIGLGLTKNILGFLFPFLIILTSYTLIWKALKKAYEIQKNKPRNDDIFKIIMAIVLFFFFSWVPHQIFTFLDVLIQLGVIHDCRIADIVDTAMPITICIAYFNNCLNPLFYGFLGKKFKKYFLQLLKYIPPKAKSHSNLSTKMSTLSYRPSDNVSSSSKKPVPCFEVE

Rattus norvegicus [9] = assay: Inhibition of AII pressor response by the compound in conscious, normotensive rats, at 0.1 (mg/kg) peroral dose; format: functional; how it was run: as §3
Rattus norvegicus [10] = assay: Inhibition of AII pressor response by the compound in conscious, normotensive rats, at 0.1 (mg/kg) intravenous dose; format: functional; how it was run: as §3
Rattus norvegicus [11] = assay: (§4) Time from onset of action until significant (i.e., >=30%) inhibition of pressor response is no longer observed, at 1 (mg/kg) intravenous dose; format: functional
Monkey [12] = assay: Time from onset of action until significant (i.e., >=30%) inhibition of pressor response is no longer observed, at 10 (mg/kg) peroral dose
Monkey [13] = assay: as §1; format: functional, Cercopithecidae; conditions: in the assay text read “intravenous” for “peroral”
Rattus norvegicus [14] = assay: Inhibition of AII pressor response by the compound in conscious, normotensive rats, at 3 (mg/kg) intravenous dose; format: functional; how it was run: as §3
[15] = Inhibition of AII pressor response by the compound in conscious, normotensive rhesus monkeys, at 1 (mg/kg) intravenous dose
Rattus norvegicus [16] = assay: Time from onset of action until significant (i.e., >=30%) inhibition of pressor response is no longer observed, at 0.3 (mg/kg) peroral dose; NA= Not active; format: functional, organism-based; how it was run: as §2
[17] = Inhibition of AII pressor response by the compound in conscious, normotensive rhesus monkeys, at 0.3 (mg/kg) intravenous dose
Monkey [18] = assay: as §4; format: functional, Cercopithecidae
Rattus norvegicus [19] = assay: Time from onset of action until significant (i.e., >=30%) inhibition of pressor response is no longer observed, at 3 (mg/kg) intravenous dose; format: functional; how it was run: as §2
Rattus norvegicus [20] = assay: Inhibition of AII pressor response by the compound in conscious, normotensive rats, at 1 (mg/kg) peroral dose; format: functional; how it was run: as §3
Monkey [21] = conditions: Cercopithecidae
Monkey [22] = assay: Time from onset of action until significant (i.e., >=30%) inhibition of pressor response is no longer observed, at 10 (mg/kg) peroral dose; format: functional, Cercopithecidae
How it was run: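 Conscious rhesus monkeys were pretreated with furosemide (5 mg/kg iv) and fasted 18 h. Compound was given orally by nasogastric tube, and AII challenges were given iv via a venous catheter, otherwise as in rats.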

Monkey [23] = assay: Inhibition of AII pressor response by the compound in conscious, normotensive monkey, at 10 (mg/kg) peroral dose; format: functional, Cercopithecidae
How it was run: (§5)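 Rhesus monkeys were conscious, given furosemide (5 mg/kg iv) the prior evening, and fasted 18 h with water available. They sat chaired with minimal restraint. AII and iv compound went through saphenous or brachial vein catheters, and oral compound by nasogastric tube. Peak % inhibition of the AII pressor response was measured otherwise as in the rat protocol.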

Monkey [24] = assay: Inhibition of AII pressor response by the compound in conscious, normotensive monkey, at 3 (mg/kg) peroral dose; NA= Not active; format: functional, organism-based; conditions: Cercopithecidae; how it was run: as §5
Monkey [25] = assay: Inhibition of AII pressor response by the compound in conscious, normotensive monkey, at 0.3 (mg/kg) intravenous dose; format: functional, Cercopithecidae; how it was run: as §5
Rattus norvegicus [26] = assay: Inhibition of AII pressor response by the compound in conscious, normotensive rats, at 1 (mg/kg) intravenous dose; format: functional; how it was run: as §3
Rattus norvegicus [27] = assay: Inhibition of AII pressor response by the compound in conscious, normotensive rats, at 3 (mg/kg) peroral dose; format: functional; how it was run: as §3
Rattus norvegicus [28] = assay: (§6) Time from onset of action until significant (i.e., >=30%) inhibition of pressor response is no longer observed, at 3 (mg/kg) peroral dose; format: functional
Monkey [29] = assay: Inhibition of AII pressor response by the compound in conscious, normotensive monkey, at 3 (mg/kg) peroral dose; format: functional, Cercopithecidae; how it was run: as §5
Monkey [30] = assay: as §6; format: functional, Cercopithecidae

Row | Structure (SMILES) | Duration (Rattus norvegicus [1]) | Inhibition (Rattus norvegicus [3]) [%] | pIC50 [5] | Duration (Rattus norvegicus [7]) [h] | pIC50 [8] | Duration (Rattus norvegicus [11]) [h] | Duration (Monkey [13]) [h] | Duration (Rattus norvegicus [19]) [h] | Inhibition (Rattus norvegicus [20]) [%] | Inhibition (Rattus norvegicus [26]) [%] | other results
1 | CCCCc1nn(-c2ccccc2C(F)(F)F)c(=O)n1Cc1ccc(-c2ccccc2S(=O)(=O)NC(=O)OC(C)(C)C)cc1 | >4.5 h and >3.5 h | 78 | 7.77 | >6 | 9.35 | >6 |  |  |  |  | Duration (Rattus norvegicus [2]): >4.5 h; Duration (Rattus norvegicus [4]): >3 h; Inhibition (Rattus norvegicus [6]): 81%; Inhibition (Rattus norvegicus [9]): 77%; Inhibition (Rattus norvegicus [10]): 76%
2 | CCCCc1nn(-c2ccccc2C(F)(F)F)c(=O)n1Cc1ccc(-c2ccccc2S(=O)(=O)NC(=O)c2ccccc2)cc1.ClCCl | <0.5 h | 31 | 6.52 |  | 9.37 |  | 5 | >6 |  |  | Duration (Monkey [12]): >4 h; Inhibition (Rattus norvegicus [14]): 87%; Inhibition [15]: 88%; Duration (Rattus norvegicus [16]): inactive; inhibition (Rattus norvegicus [6]): inactive; Inhibition [17]: 80%; Duration (Monkey [18]): >6 h
3 | CCCCc1nn(-c2ccccc2C(F)(F)F)c(=O)n1Cc1ccc(-c2ccccc2S(=O)(=O)NC(=O)C2CC2(C)C)cc1 (stereo unspecified) | >5.5 h | 84 | 6.66 | >6 | 9.44 |  | 3.5 |  | 76 |  | 
4 | CCCCc1nc(Cl)c(CO)n1Cc1ccc(-c2ccccc2-c2nnn[nH]2)cc1 [LOSARTAN] | 5.5 h | 52 |  |  |  |  | 0.1 | >6 | 58 | 78 | Duration (Monkey [21]): inactive; Duration (Monkey [22]): 2.1 h; Inhibition (Monkey [23]): 50%; inhibition (Monkey [24]): inactive; Inhibition (Monkey [25]): 49%
5 | O=C(NS(=O)(=O)c1ccccc1-c1ccc(Cn2c(CCCC(F)(F)F)nn(-c3ccccc3C(F)(F)F)c2=O)cc1)c1ccccc1Cl |  |  | 6.04 |  | 9.44 | 2.4 |  |  |  | 67 | Inhibition (Rattus norvegicus [27]): 76%; Duration (Rattus norvegicus [28]): >24 h
6 | CCCCc1nn(-c2ccccc2C(F)(F)F)c(=O)n1Cc1ccc(-c2ccccc2S(=O)(=O)NC(=O)c2ccco2)cc1 |  |  | 6.92 | 3.7 | 9.59 | >6 |  |  | 70 | 85 | Inhibition (Monkey [29]): 54%; Duration (Monkey [30]): 4 h
